# Tests used:
# [1] = target: Signal peptidase I (Escherichia coli K-12) (UniProt P00803); assay: Inhibition of Escherichia coli type 1 signal peptidase lepB assessed as residual activity at 0.625 uM preincubated for 10 mins followed by Dabcyl-VGGTATAYGAFSRPGLE-(EDANS)-OH substrate addition measured after 2 hrs by FRET based assay (reference value: 100%)
# Summary of the method: (§1)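 EcLepB (about 50 nM estimated) preincubated 10 min with compound. Reaction started with Dabcyl/EDANS FRET peptide at 8 µM final (Km 20 µM). Fluorescence followed continuously at 535 nm, 22 °C, for 2 h. Cleavage rates plotted against inhibitor concentration; IC50 from non-linear regression of sigmoidal dose-response curves.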
# [2] = target: Signal peptidase I (Escherichia coli K-12) (UniProt P00803); assay: Inhibition of Escherichia coli type 1 signal peptidase lepB assessed as residual activity at 10 uM preincubated for 10 mins followed by Dabcyl-VGGTATAYGAFSRPGLE-(EDANS)-OH substrate addition measured after 2 hrs by FRET based assay (reference value: 100%); summary of the method: as §1
# [3] = target: Signal peptidase I (Escherichia coli K-12) (UniProt P00803); assay: Inhibition of Escherichia coli type 1 signal peptidase lepB assessed as residual activity at 0.0024 uM preincubated for 10 mins followed by Dabcyl-VGGTATAYGAFSRPGLE-(EDANS)-OH substrate addition measured after 2 hrs by FRET based assay (reference value: 100%); summary of the method: as §1
# Acinetobacter baumannii = assay: Antibacterial activity against Acinetobacter baumannii ATCC 19606 after 16 to 20 hrs by broth microdilution method; assay type: functional; settings: ATCC 19606 = CIP 70.34 = JCM 6841
# Summary of the method: (§2)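 Broth microdilution in cation-adjusted Mueller-Hinton II per EUCAST/CLSI; two-fold compound series 64 down to 0.25 µg/mL final. Inoculum from fresh colonies (non-selective agar, 18-24 h, 35 ± 2 °C), adjusted to 0.5 McFarland, diluted to about 5 × 10^5 CFU/mL final. Static incubation 16-20 h at 35 ± 2 °C; MIC read visually as complete growth inhibition against medium-only wells.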
# Escherichia coli [4] = assay: Antibacterial activity against tolC deficient Escherichia coli CH3130 after 16 to 20 hrs by broth microdilution method; assay type: functional; summary of the method: as §2
# [5] = target: Signal peptidase I (Escherichia coli K-12) (UniProt P00803); assay: Inhibition of Escherichia coli type 1 signal peptidase lepB assessed as residual activity at 0.0195 uM preincubated for 10 mins followed by Dabcyl-VGGTATAYGAFSRPGLE-(EDANS)-OH substrate addition measured after 2 hrs by FRET based assay (reference value: 100%); summary of the method: as §1
# Signal peptidase I = Signal peptidase I (Escherichia coli K-12, UniProt P00803); assay: Inhibition of Escherichia coli type 1 signal peptidase lepB preincubated for 10 mins followed by Dabcyl-VGGTATAYGAFSRPGLE-(EDANS)-OH substrate addition measured after 2 hrs by FRET based assay; summary of the method: as §1
# Signal peptidase I, sequence (P00803 whole entry): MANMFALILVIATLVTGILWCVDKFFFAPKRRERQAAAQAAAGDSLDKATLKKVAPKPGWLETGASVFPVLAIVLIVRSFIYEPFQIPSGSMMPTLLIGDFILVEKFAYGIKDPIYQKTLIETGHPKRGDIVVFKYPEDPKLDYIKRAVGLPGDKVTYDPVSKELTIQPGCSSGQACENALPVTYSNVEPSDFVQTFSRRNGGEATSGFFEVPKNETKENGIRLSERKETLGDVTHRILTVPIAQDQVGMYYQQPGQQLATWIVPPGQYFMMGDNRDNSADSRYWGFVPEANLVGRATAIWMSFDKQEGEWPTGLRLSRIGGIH
# HepG2 = assay: Cytotoxicity against human HepG2 cells after 72 hrs by FMSA; assay type: cell-based; settings: HepG2, 72 h
# Summary of the method: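 HepG2 (ATCC) grown in EMEM with 10% FBS, pen/strep, 2 mM L-glutamine, used up to 20 passages. Seeded at 1000 cells/well, cultured overnight, then dosed acoustically from DMSO stocks. Eight two-fold dilutions in duplicate from top 64 or 32 µM; 72 h at 37 °C, 5% CO2. Fluorescein diacetate hydrolysis read at ex 485/em 530 nm; IC50 by non-linear regression.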
# [6] = target: Signal peptidase I (Escherichia coli K-12) (UniProt P00803); assay: Inhibition of Escherichia coli type 1 signal peptidase lepB assessed as residual activity at 0.0012 uM preincubated for 10 mins followed by Dabcyl-VGGTATAYGAFSRPGLE-(EDANS)-OH substrate addition measured after 2 hrs by FRET based assay (reference value: 100%); summary of the method: as §1
# [7] = target: Signal peptidase I (Escherichia coli K-12) (UniProt P00803); assay: Inhibition of Escherichia coli type 1 signal peptidase lepB assessed as residual activity at 1.25 uM preincubated for 10 mins followed by Dabcyl-VGGTATAYGAFSRPGLE-(EDANS)-OH substrate addition measured after 2 hrs by FRET based assay (reference value: 100%); summary of the method: as §1
# [8] = target: Signal peptidase I (Escherichia coli K-12) (UniProt P00803); assay: Inhibition of Escherichia coli type 1 signal peptidase lepB assessed as residual activity at 0.0781 uM preincubated for 10 mins followed by Dabcyl-VGGTATAYGAFSRPGLE-(EDANS)-OH substrate addition measured after 2 hrs by FRET based assay (reference value: 100%); summary of the method: as §1
# Escherichia coli [9] = assay: Antibacterial activity against Escherichia coli D22 CGSG 5163 harboring Ips mutant after 16 to 20 hrs by broth microdilution method; assay type: functional
# Summary of the method: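 Broth microdilution in cation-adjusted Mueller-Hinton II broth, following EUCAST and CLSI guidelines. Two-fold series at final concentrations 64 down to 0.25 µg/mL, with medium-only and growth controls. Inoculum from fresh colonies (18-24 h, 35 °C ± 2 °C) adjusted to 0.5 McFarland, final ≈5 × 10^5 CFU/mL. Plates incubated unshaken 16-20 h at 35 °C ± 2 °C. MIC read visually as complete inhibition of growth.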
# [10] = target: Signal peptidase I (Escherichia coli K-12) (UniProt P00803); assay: Inhibition of Escherichia coli type 1 signal peptidase lepB assessed as residual activity at 0.0006 uM preincubated for 10 mins followed by Dabcyl-VGGTATAYGAFSRPGLE-(EDANS)-OH substrate addition measured after 2 hrs by FRET based assay (reference value: 100%); summary of the method: as §1
# [11] = target: Signal peptidase I (Escherichia coli K-12) (UniProt P00803); assay: Inhibition of Escherichia coli type 1 signal peptidase lepB assessed as residual activity at 0.3125 uM preincubated for 10 mins followed by Dabcyl-VGGTATAYGAFSRPGLE-(EDANS)-OH substrate addition measured after 2 hrs by FRET based assay (reference value: 100%); summary of the method: as §1
# Klebsiella pneumoniae = assay: Antibacterial activity against Klebsiella pneumoniae ATCC 13883 after 16 to 20 hrs by broth microdilution method; assay type: functional; summary of the method: as §2
# [12] = Hemolytic activity in human RBC at 100 uM after 45 mins by spectrophotometric method relative to control; assay type: ADME, cell-based, Erythrocyte; settings: red blood cells (erythrocytes), read-out: Activity
# Summary of the method: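 Heparinized human blood; red cells washed three times in Tyrode buffer pH 7.4. Compound at 100 µM final with 1% DMSO and 50% RBC, shaken (250 rpm) 45 min at 37 °C. Cells pelleted (1000 × g, 10 min); supernatant haemoglobin at 540 nm. Percent lysis relative to buffer-only and 2% Triton X-100 controls.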
# [13] = target: Signal peptidase I (Escherichia coli K-12) (UniProt P00803); assay: Inhibition of Escherichia coli type 1 signal peptidase lepB assessed as residual activity at 0.0049 uM preincubated for 10 mins followed by Dabcyl-VGGTATAYGAFSRPGLE-(EDANS)-OH substrate addition measured after 2 hrs by FRET based assay (reference value: 100%); summary of the method: as §1
# [14] = target: Signal peptidase I (Escherichia coli K-12) (UniProt P00803); assay: Inhibition of Escherichia coli type 1 signal peptidase lepB assessed as residual activity at 0.0391 uM preincubated for 10 mins followed by Dabcyl-VGGTATAYGAFSRPGLE-(EDANS)-OH substrate addition measured after 2 hrs by FRET based assay (reference value: 100%); summary of the method: as §1
# [15] = target: Signal peptidase I (Escherichia coli K-12) (UniProt P00803); assay: Inhibition of Escherichia coli type 1 signal peptidase lepB assessed as residual activity at 0.0098 uM preincubated for 10 mins followed by Dabcyl-VGGTATAYGAFSRPGLE-(EDANS)-OH substrate addition measured after 2 hrs by FRET based assay (reference value: 100%); summary of the method: as §1
# [16] = target: Signal peptidase I (Escherichia coli K-12) (UniProt P00803); assay: Inhibition of Escherichia coli type 1 signal peptidase lepB assessed as residual activity at 2.5 uM preincubated for 10 mins followed by Dabcyl-VGGTATAYGAFSRPGLE-(EDANS)-OH substrate addition measured after 2 hrs by FRET based assay (reference value: 100%); summary of the method: as §1
# Escherichia coli [17] = assay: Antibacterial activity against Escherichia coli ATCC 25922 after 16 to 20 hrs by broth microdilution method; assay type: functional; summary of the method: as §2
# Staphylococcus aureus = assay: Antibacterial activity against Staphylococcus aureus ATCC 29213 after 16 to 20 hrs by broth microdilution method; assay type: functional; summary of the method: as §2
# [18] = target: Signal peptidase I (Escherichia coli K-12) (UniProt P00803); assay: Inhibition of Escherichia coli type 1 signal peptidase lepB assessed as residual activity at 5 uM preincubated for 10 mins followed by Dabcyl-VGGTATAYGAFSRPGLE-(EDANS)-OH substrate addition measured after 2 hrs by FRET based assay (reference value: 100%); summary of the method: as §1
# [19] = target: Signal peptidase I (Escherichia coli K-12) (UniProt P00803); assay: Inhibition of Escherichia coli type 1 signal peptidase lepB assessed as residual activity at 0.1563 uM preincubated for 10 mins followed by Dabcyl-VGGTATAYGAFSRPGLE-(EDANS)-OH substrate addition measured after 2 hrs by FRET based assay (reference value: 100%); summary of the method: as §1
# Pseudomonas aeruginosa [20] = assay: Antibacterial activity against Pseudomonas aeruginosa PAO1 after 16 to 20 hrs by broth microdilution method; assay type: functional; summary of the method: as §2
# Pseudomonas aeruginosa [21] = assay: Antibacterial activity against efflux defective Pseudomonas aeruginosa PAO750 after 16 to 20 hrs by broth microdilution method; assay type: functional; summary of the method: as §2
# Signal peptidase I (Escherichia coli K-12), sequence (P00803 whole entry): as above
SMILES,Activity [1] [%],Activity [2] [%],Activity [3] [%],MIC (Acinetobacter baumannii) [µg/mL],MIC (Escherichia coli [4]) [µg/mL],Activity [5] [%],IC50 (Signal peptidase I) [nM],IC50 (HepG2) [nM],Activity [6] [%],Activity [7] [%],Activity [8] [%],MIC (Escherichia coli [9]) [µg/mL],Activity [11] [%],MIC (Klebsiella pneumoniae) [µg/mL],"hemolysis at 0.75 h, 100 µM [12] [%]",Activity [13] [%],Activity [14] [%],Activity [15] [%],Activity [16] [%],MIC (Escherichia coli [17]) [µg/mL],other results
CCCCCCc1ccc(-c2ccc(C(=O)N[C@@H](CCCN)C(=O)N[C@H](C(=O)N[C@@H](C)C(=O)N[C@H]3Cc4cn(nn4)CCN4C[C@@H]5OB(O[C@@H]5C4)[C@H](C)NC3=O)[C@@H](C)O)cc2)cc1,36.3,17.8,79.9,32,16,71.3,104,9500,80.6,32.9,61.4,32,38.8,64,10.1,77,63.8,77.9,29.8,64,Activity [10]: 97.3%; MIC (Staphylococcus aureus): 32 µg/mL; Activity [18]: 26.7%; Activity [19]: 47.2%; MIC (Pseudomonas aeruginosa [20]): > 64 µg/mL; MIC (Pseudomonas aeruginosa [21]): > 64 µg/mL
C[C@@H]1NC(=O)[C@@H](NC(=O)[C@H](C)NC(=O)[C@@H](NC(=O)[C@H](CCCN)NC(=O)c2ccc(-c3ccccc3)cc2)[C@@H](C)O)Cc2cn(nn2)CCO[C@@H]2C[C@@H]3OB1O[C@@H]3C2,11.8,7.2,94.6,> 64,> 64,83.8,72,> 64000,100,10.6,48.6,> 64,12,> 64,0.2,84.9,68.9,88.3,9.9,> 64,MIC (Staphylococcus aureus): > 64 µg/mL; Activity [18]: 9.7%; Activity [19]: 26.4%; MIC (Pseudomonas aeruginosa [20]): > 64 µg/mL; MIC (Pseudomonas aeruginosa [21]): > 64 µg/mL
CCCCCCc1ccc(-c2nc3cc(C(=O)N[C@@H](CCCN)C(=O)N[C@H](C(=O)N[C@@H](C)C(=O)N[C@H]4Cc5cn(nn5)CCO[C@@H]5C[C@@H]6OB(O[C@@H]6C5)[C@H](C)NC4=O)[C@@H](C)O)ccc3[nH]2)cc1,8.6,6.3,92.8,64,16,63.2,29,24400,100,5.4,16.5,64,6.8,64,0.5,88.3,40.6,86.3,2.8,> 64,MIC (Staphylococcus aureus): 4 µg/mL; Activity [18]: -0.1%; Activity [19]: 7.2%; MIC (Pseudomonas aeruginosa [20]): > 64 µg/mL; MIC (Pseudomonas aeruginosa [21]): 64 µg/mL

# — ChEMBL document CHEMBL4270642, “Boronic ester-linked macrocyclic lipopeptides as serine protease inhibitors targeting Escherichia coli type I signal peptidase” (Eur J Med Chem, 2018)
